Source: PubChem BioAssay
TRPC4 agonist – activators of mouse TRPC4 channel, primary screen, Fluo4 calcium, HEK293 TRPC4beta/mu-opioid cells | Short transient receptor potential channel 4 (Mus musculus), Q9QUQ5 | Fluo4 calcium fluorescence; active compounds read high | B-score at 10 µM | 0.49% of 310,000 active;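 active = B-score above 5 SD of library B-scores, and initial fluorescence ratio not above library mean plus 5 SD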;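 also: positive B-score marks a calcium rise read as TRPC4 activation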
Target sequence (Q9QUQ5 whole entry, looked up): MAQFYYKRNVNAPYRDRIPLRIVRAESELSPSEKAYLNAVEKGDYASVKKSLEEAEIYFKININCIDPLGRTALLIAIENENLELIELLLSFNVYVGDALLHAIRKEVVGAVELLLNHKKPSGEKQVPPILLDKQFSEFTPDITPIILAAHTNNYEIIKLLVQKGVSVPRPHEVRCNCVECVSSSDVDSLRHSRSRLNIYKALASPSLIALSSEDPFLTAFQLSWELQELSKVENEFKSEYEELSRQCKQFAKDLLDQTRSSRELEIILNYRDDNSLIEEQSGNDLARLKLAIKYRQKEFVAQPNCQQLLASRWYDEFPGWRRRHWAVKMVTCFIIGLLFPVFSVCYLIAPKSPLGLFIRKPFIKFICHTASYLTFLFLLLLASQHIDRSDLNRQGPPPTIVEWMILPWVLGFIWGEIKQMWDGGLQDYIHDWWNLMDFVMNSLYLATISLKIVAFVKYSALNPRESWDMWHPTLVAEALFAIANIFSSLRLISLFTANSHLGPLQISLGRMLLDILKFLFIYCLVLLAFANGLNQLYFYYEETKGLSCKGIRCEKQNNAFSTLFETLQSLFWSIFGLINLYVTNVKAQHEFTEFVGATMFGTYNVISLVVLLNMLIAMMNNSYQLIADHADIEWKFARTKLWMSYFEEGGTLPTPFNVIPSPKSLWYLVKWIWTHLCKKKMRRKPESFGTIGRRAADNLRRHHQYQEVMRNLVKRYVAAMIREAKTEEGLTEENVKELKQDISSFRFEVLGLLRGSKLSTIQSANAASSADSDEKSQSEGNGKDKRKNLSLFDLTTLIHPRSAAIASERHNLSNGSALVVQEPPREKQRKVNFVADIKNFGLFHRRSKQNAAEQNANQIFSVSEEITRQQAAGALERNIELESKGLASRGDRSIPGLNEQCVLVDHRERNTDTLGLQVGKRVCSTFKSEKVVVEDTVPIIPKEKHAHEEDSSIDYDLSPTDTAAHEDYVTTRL
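Material: HEK293 stable line with TRPC4beta plus mu-opioid receptor; technique: Fluo4 calcium-sensitive dye fluorescence, kinetic, 1 Hz baseline; timing: Fluo4 dye loading 45 min at room temperature, 110 s recording; controls: assay buffer as low control, maximal DAMGO as high control; read-out: integrated baseline-normalised fluorescence ratio, converted to per-well B score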
TRPC6 activator – mouse TRPC6 channel activators, primary screen, cell-based, HEK293, membrane potential dye | Short transient receptor potential channel 6 (Mus musculus), Q61143 | HEK293-TRPC6 membrane potential dye fluorescence; active compounds read high | B-score at 10 µM | 0.13% of 310,000 active | AID 2550, 2010;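 active = B-score of the integrated fluorescence ratio above library mean plus 3 SD, and starting fluorescence ratio within library mean plus 5 SD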;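 also: higher score means more depolarization so channel activation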
Kir21 block – inhibitors of mouse Kir2.1 inward-rectifier potassium channel; Inward rectifier potassium channel 2 (Mus musculus), P35561; HEK293-Kir2.1, FluxOR thallium flux fluorescence; active compounds read low; B-score at 10 µM; 0.85% of 310,000 active;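 active = fluorescence ratio B-score at or below minus 3 SD of library scores, with starting-brightness B-score within 2 SD, cut at about -4.2 in these data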;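 also: channel flux triggered by added potassium and thallium sulfate stimulus; B-score of peak minus minimum fluorescence over baseline after thallium stimulus; more negative B-score means stronger Kir2.1 block with less thallium influx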
TRPC6 inh – mouse TRPC6 channel inhibitors, primary screen, cell-based, HEK293, membrane potential dye; 1.1% of 310,000 active; Short transient receptor potential channel 6 (Mus musculus), Q61143; B-score at 10 µM; ACh-evoked depolarization; active compounds read low;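 active = B-score under library mean minus 3 SD, initial fluorescence not abnormally high, positive integrated signal ratio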;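 also: B-score derived from integrated fluorescence ratio over the kinetic read; more negative B-score means stronger inhibition of depolarization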
TRPC4 block – inhibitors of mouse TRPC4 channel, primary screen, Fluo4 calcium, HEK293 TRPC4beta/mu-opioid cells; Short transient receptor potential channel 4 (Mus musculus), Q9QUQ5; DAMGO-evoked Fluo4 calcium flux; active compounds read low; B-score at 10 µM; 0.39% of 300,000 active;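 active = B-score over 3 SD under the library average, no early fluorescence shift, positive overall ratio signal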
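Test system – stable TRPC4beta/mu-opioid receptor HEK293 cells · Probe or stimulus – DAMGO, a submaximal dose followed by a maximal one · Dosing – one concentration per compound · Signal – Fluo4 calcium fluorescence by kinetic imaging, 5 s 1 Hz baseline · Evaluation – per-well B score of integrated baseline-normalized Fluo4 ratio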
TRPC4 PAM – positive allosteric modulators of TRPC4, primary screen, cell-based, mouse TRPC4beta, HEK293 mu-opioid, Fluo-4 calcium; Short transient receptor potential channel 4 (Mus musculus), Q9QUQ5; DAMGO EC20, Fluo-4 Ca2+ flux; active compounds read high; B-score at 10 µM; 0.42% of 310,000 active; AID 2227, 2009;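 active = B-score of calcium response area above 5 SD of library B-scores, with initial fluorescence ratio within 5 SD of library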;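 also: B-score of integrated fluorescence ratio over time as area under calcium response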
hERG ctr – hERG channel inhibition, counter-screen for Kir2.1 inhibitor project, cell-based, thallium flux | AID 2236, 2010 | 20% of 320 active | inhibition, % at 10 µM | hERG-expressing cells | shares compounds with Kir21 block;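 also: host cells are CHO cells stably expressing hERG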
KCNK9 inh – KCNK9 channel inhibition, selectivity assay for Kir2.1 inhibitor project, cell-based; shares compounds with Kir21 block; KCNK9-expressing cells, ion flux inhibition; inhibition, % at 10 µM; 5% of 320 active; AID 2329, 2010
Kir21 ephys inh – mouse Kir2.1 channel blockers, Kir2.1 inhibitor project, cell-based, secondary, automated electrophysiology. shares compounds with Kir21 block. Kir2.1 cells, automated patch-clamp current inhibition. 71% of 320 active. inhibition, % at 25 µM
Numbers without * were called inactive; i = inactive; / = no result given. Only some compounds are listed: those with a hit (about 3% of all), similar ones and a draw of the others. Unless noted, no rule for the calls is given here.

SMILES | TRPC4 agonist | TRPC6 activator | Kir21 block | TRPC6 inh | TRPC4 block | TRPC4 PAM | hERG ctr | KCNK9 inh | Kir21 ephys inh
CC(C)OC(=O)CSc1nnc(-c2ccccn2)n1N | i | i | 2 | i | i | i | / | / | /
COc1ccc(C(=O)c2coc3ccc(O)c(CN4CCCC4)c23)cc1 | i | i | -1.4 | i | i | i | / | / | /
CCCCCCSC1=C(C#N)C(c2ccc(C)o2)CC(=O)N1 (stereo not drawn) | i | i | -6* | i | i | i | i | i | i
Cc1ccc(C(CCNC(C)c2cccs2)c2ccco2)cc1 (stereo not drawn) | i | i | -8.4* | i | i | i | 62%* | i | i
Cc1ccc(CSCC(=O)Nc2ccc(N3CCOCC3)cc2N2CCOCC2)cc1 | i | i | -0.51 | i | i | i | / | / | /
Cc1ccc(C(=O)N/C(=C\c2ccc(-c3ccc(Br)cc3)o2)C(=O)NCCCN(C)C)cc1 | i | i | -10* | i | i | i | 77%* | i | i
COc1ccc(CCNC(=O)CC(=O)N/N=C/c2ccc(Br)cc2)cc1OC | i | i | -0.51 | i | i | i | / | / | /
CN(Cc1ccccc1OCCO)CC1CCCN(CCc2ccc(Cl)cc2)C1 (stereo not drawn) | i | i | -1.3 | i | i | i | / | / | /
C=CCNCCCCOc1c(Cl)cc(C)cc1Br | 57* | i | -9.3* | i | i | i | i | i | 48%*
CC(NS(=O)(=O)c1ccc(Br)s1)c1ccccc1 (stereo not drawn) | i | i | -7.4* | i | i | i | i | i | 44%*
Cc1cc(C(=O)NC2CCCN(Cc3ccc(Cl)cc3)C2)c(C)o1 (stereo not drawn) | i | i | -0.29 | i | i | i | / | / | /
Nc1nc(C2CCCN2S(=O)(=O)c2ccc(Cl)cc2)cs1 (stereo not drawn) | i | i | -6.6* | i | i | i | i | i | 14%*
CCOC(=O)c1ccc2ncc(C(=O)OCC)c(NCCN3CCOCC3)c2c1 | i | i | -1.6 | i | i | i | / | / | /
CNC(=O)c1sccc1SCc1c(Cl)cccc1Cl | i | i | -9.4* | i | i | i | i | i | 43%*
C#CC(CO)N(CCN(Cc1ccccc1)C(C#C)CO)Cc1ccccc1 (stereo not drawn) | i | i | -11* | i | i | i | i | i | 3.9%*
CC(=O)c1ccc(OCCn2c(SCC(=O)O)nc3ccccc32)cc1 | i | i | 0.11 | i | i | i | / | / | /
CCOc1cc(C)c(Cl)cc1S(=O)(=O)NCc1ccco1 | i | i | -8* | i | i | i | i | i | 31%*
Clc1ccc(OCCOCCNCc2ccccc2)cc1Cl | i | i | -8.7* | i | i | i | 51%* | i | 42%*
O=C(COc1ccccc1)N1c2ccccc2Sc2ccccc21 | i | i | -0.97 | i | i | i | / | / | /
Cc1ccc(O)c(NC(=O)c2cc3nc4c(c(C(F)(F)F)n3n2)CCc2ccccc2-4)c1 | i | i | -1.4 | i | i | i | / | / | /
CC(C)CCN(Cc1ccco1)S(=O)(=O)c1csc(C(N)=O)c1 | i | i | -8.2* | i | i | i | i | i | 22%*
COc1ccc(N2CCN(C(=O)COC(=O)Cc3cccc(OC)c3)CC2)cc1 | i | i | 1.3 | i | i | i | / | / | /
Cc1cc(C)c(C(=O)Nc2ccc(Br)c(C(F)(F)F)c2)c(C)c1 | i | i | -0.26 | i | i | i | / | / | /
CCOCCCn1c(=NC(=O)c2cccnc2)c(C(=O)OCC)cc2c(=O)n3ccccc3nc21 | i | i | 0 | i | i | i | / | / | /
C[C@@H]1C=CC(=O)O[C@@H]1c1ccc(Cl)cc1 | i | i | -2 | i | i | i | / | / | /
SMILES | TRPC4 agonist | TRPC6 activator | Kir21 block | TRPC6 inh | TRPC4 block | TRPC4 PAM | hERG ctr | KCNK9 inh | Kir21 ephys inh
CCCCN(CCCNC(=O)CN1C(=O)COc2ccc(S(=O)(=O)N3CCC(C)CC3)cc21)Cc1ccccc1 | i | i | -5.7* | i | i | i | i | i | i
Cc1cccc2sc(NC(=O)c3cc(S(=O)(=O)N(C)C)ccc3N3CCCC3)nc12 | i | i | -0.1 | i | i | i | / | / | /
COc1cc(OC)c(OC)cc1CCC(C)NCCC(c1ccccc1)c1ccccc1 (stereo not drawn) | 87* | i | -11* | i | i | i | 68%* | i | 5.1%*
Cc1cccn2c(=O)c3cc(S(=O)(=O)c4ccc(Br)cc4)c(=N)n(C4CCCC4)c3nc12 | i | i | 1.1 | i | i | i | i | i | i
CCCC(C)NC1=NCCCCC1 (stereo not drawn) | i | i | -0.92 | i | i | i | / | / | /
Cc1onc(-c2ccccc2)c1CNS(=O)(=O)c1cccc(Cl)c1 | i | i | -9.8* | i | i | i | i | i | 12%*
CC(C)c1ccc(C(C)NCCS(=O)(=O)c2ccc(Cl)cc2)cc1 (stereo not drawn) | i | i | -8* | i | i | i | i | i | 5.1%*
Cc1ccc(CSc2nnc(CCNC(=O)OC(C)(C)C)o2)cc1 | i | i | -11* | i | i | i | i | i | 60%*
CN1CCC(C(=O)N2CCCC(C(=O)c3ccc4c5c(cccc35)CC4)C2)CC1 (stereo not drawn) | i | i | 0.11 | i | i | i | / | / | /
CCOC(=O)c1c(C)nc2ccc(Cl)cc2c1-c1ccccc1 | i | i | -3.2 | i | i | i | / | / | /
